Drawing on ChEMBL document CHEMBL2046296, “Synthesis and antidepressant activity of arylalkanol-piperidine derivatives as triple reuptake inhibitors” (Eur J Med Chem, 2012), this text covers inhibition and Activity for five molecules.

In assay [1] the target is T1, Muscarinic acetylcholine receptor M1 (Homo sapiens) (UniProt P11229).
T1 sequence (whole entry): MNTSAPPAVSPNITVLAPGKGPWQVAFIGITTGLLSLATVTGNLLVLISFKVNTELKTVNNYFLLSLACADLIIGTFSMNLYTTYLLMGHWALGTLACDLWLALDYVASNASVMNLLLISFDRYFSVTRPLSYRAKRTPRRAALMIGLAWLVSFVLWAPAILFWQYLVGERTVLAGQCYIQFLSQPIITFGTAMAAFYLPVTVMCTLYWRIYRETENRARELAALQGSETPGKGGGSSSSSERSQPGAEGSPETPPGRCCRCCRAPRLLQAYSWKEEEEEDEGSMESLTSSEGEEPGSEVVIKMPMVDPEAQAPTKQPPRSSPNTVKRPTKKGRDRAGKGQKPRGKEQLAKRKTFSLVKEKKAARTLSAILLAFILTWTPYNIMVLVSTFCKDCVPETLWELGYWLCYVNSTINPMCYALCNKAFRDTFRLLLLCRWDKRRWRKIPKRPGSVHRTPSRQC
Description: Displacement of [3H]pirenzepine from human recombinant M1 receptor expressed in CHO cells at 10 uM after 60 mins by liquid scintillation counting. The class given is cell-based. Put shortly: (§1)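 Radioligand binding panel run by a contract lab (CEREP). Percent inhibition of specific radioligand binding was measured at a single primary test concentration of 10.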
On the technique in general: Displacement assays read how much labelled ligand stays bound in the presence of the test substance.

Assay [2] addresses Adrenergic receptor alpha-2 (Rattus norvegicus) (UniProt P22086+P19328+P22909). Description: Displacement of [3H]RX821002 from rat alpha2 adrenergic receptor at 10 uM after 30 mins by liquid scintillation counting. Summed up: as §1
The target in assay [3] is D(3) dopamine receptor (Homo sapiens) (UniProt P35462). The assay can be described thus: Displacement of [3H]Methylspiperone from human recombinant dopamine D3 receptor expressed in CHO cells at 10 uM after 60 mins by liquid scintillation counting. The class given is cell-based. Summed up: as §1
Assay [4] has as its target D(2) dopamine receptor (Homo sapiens) (UniProt P14416). Description: Displacement of [3H]Methylspiperone from dopamine D2 receptor at 10 uM. Summed up:
as §1

The target in assay [5] is Adrenergic receptor alpha-1 (Rattus norvegicus) (UniProt P15823+P23944+P43140). Description: Displacement of [3H]Prazosin from rat alpha1 adrenergic receptor at 10 uM after 60 mins by liquid scintillation counting. Summed up: as §1
Assay [6] deals with Mus musculus. The assay can be described thus: Antidepressant activity in mouse assessed as decrease in immobility at 20 mg/kg, po administered 30 mins prior to testing by tail suspension test relative to vehicle control. The class given is functional. Also on record: scale not given: the % may be the effect or the level left. Put shortly: (§2)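 Oral doses of 10–50 mg/kg (three doses) were given once, 30 min before testing. Mice were hung by adhesive tape 1 cm from the tail tip, 75 cm above the tabletop. Immobility was recorded for 5 min, scored blind, 10–12 mice per group, against vehicle controls. One-way ANOVA with Scheffe post hoc test; p<0.05 significant.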

Assay [7] concerns the target 5-hydroxytryptamine receptor 2A (Homo sapiens) (UniProt P28223). The assay can be described thus: Displacement of [3H]Ketanserin from human recombinant 5HT2A receptor expressed in CHO cells at 10 uM after 15 mins by liquid scintillation counting. The class given is cell-based. Summed up:
as §1

Assay [8] deals with 5-hydroxytryptamine receptor 7 (Homo sapiens) (UniProt P34969). Description: Displacement of [3H]LSD from human recombinant 5HT7 receptor expressed in CHO cells at 10 uM after 120 mins by liquid scintillation counting. The class given is cell-based. Put shortly:
as §1

In assay [9] the target is Beta-2 adrenergic receptor (Homo sapiens) (UniProt P07550). Description: Displacement of [3H](-)CGP12177 beta2 adrenergic receptor at 10 uM. Summed up:
as §1

In assay [10] the test system is Mus musculus. The assay can be described thus: Antidepressant activity in mouse assessed as decrease in immobility at 10 mg/kg, po administered 30 mins prior to testing by tail suspension test relative to vehicle control. The class given is functional. More on the design: scale not given: the % may be the effect or the level left. Put shortly: as §2
For assay [11], the target named is T2, 5-hydroxytryptamine receptor 3A (Homo sapiens) (UniProt P46098).
T2 sequence (whole entry): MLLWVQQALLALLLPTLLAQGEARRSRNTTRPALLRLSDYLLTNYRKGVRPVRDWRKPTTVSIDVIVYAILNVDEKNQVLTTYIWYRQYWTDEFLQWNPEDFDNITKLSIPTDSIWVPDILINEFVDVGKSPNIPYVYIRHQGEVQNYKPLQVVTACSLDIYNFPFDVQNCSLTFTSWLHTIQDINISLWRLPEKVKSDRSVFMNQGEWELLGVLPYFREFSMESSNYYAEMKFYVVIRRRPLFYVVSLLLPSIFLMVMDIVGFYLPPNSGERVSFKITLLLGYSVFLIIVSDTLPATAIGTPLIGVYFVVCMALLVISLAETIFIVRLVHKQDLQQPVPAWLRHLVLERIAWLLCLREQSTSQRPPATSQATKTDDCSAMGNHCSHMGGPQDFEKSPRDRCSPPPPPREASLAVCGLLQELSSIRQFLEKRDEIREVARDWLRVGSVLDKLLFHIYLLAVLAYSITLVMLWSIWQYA
The assay can be described thus: Displacement of [3H]BRL43694 from human recombinant 5HT3 receptor expressed in CHO cells at 10 uM after 60 mins by liquid scintillation counting. The class given is cell-based. Summed up: as §1

Assay [12] deals with T3, 5-hydroxytryptamine receptor 1A (Homo sapiens) (UniProt P08908).
T3 sequence (whole entry): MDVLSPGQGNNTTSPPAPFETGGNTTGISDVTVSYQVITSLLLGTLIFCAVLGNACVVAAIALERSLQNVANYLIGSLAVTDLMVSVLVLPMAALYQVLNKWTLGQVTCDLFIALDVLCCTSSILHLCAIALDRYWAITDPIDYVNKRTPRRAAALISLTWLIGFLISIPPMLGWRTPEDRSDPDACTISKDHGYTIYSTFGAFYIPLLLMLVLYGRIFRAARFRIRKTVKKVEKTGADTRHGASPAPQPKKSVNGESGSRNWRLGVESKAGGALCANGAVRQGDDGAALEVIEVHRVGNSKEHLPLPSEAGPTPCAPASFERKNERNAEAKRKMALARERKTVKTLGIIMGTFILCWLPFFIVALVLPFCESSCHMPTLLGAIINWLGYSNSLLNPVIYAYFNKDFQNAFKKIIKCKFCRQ
Description: Displacement of [3H]8-OH-DPAT from human recombinant 5HT1A receptor expressed in CHO cells at 10 uM after 60 mins by liquid scintillation counting. The class given is cell-based. Put shortly: as §1

Assay [13] has as its system Mus musculus. Description: Antidepressant activity in po dosed mouse assessed as decrease in immobility administered 30 mins prior to testing by tail suspension test relative to vehicle control. The class given is functional, organism-based. Summed up:
as §2

In assay [14] the target is Histamine H2 receptor (Homo sapiens) (UniProt P25021). Description: Displacement of [I125}APT from histamine H2 receptor at 10 uM. Summed up: as §1
In a further assay the target is D(1A) dopamine receptor (Homo sapiens, UniProt P21728). The assay can be described thus: Displacement of [3H]SCH23390 from dopamine D1 receptor at 10 uM. Summed up: as §1
The target of assay [15] is 5-hydroxytryptamine receptor 1B (Homo sapiens) (UniProt P28222). Description: Displacement of [I125]CYP from 5HT1B receptor at 10 uM. Summed up: as §1
Assay [16] has as its system Mus musculus. The assay can be described thus: Antidepressant activity in mouse assessed as decrease in immobility at 50 mg/kg, po administered 30 mins prior to testing by tail suspension test relative to vehicle control. The class given is functional. More on the design: scale not given: the % may be the effect or the level left. Put shortly: as §2
Assay [17] deals with 5-hydroxytryptamine receptor 5A (Homo sapiens) (UniProt P47898). Description: Displacement of [3H]LSD from 5HT5A receptor at 10 uM. Put shortly: as §1
Sequence of 5-hydroxytryptamine receptor 5A (Homo sapiens) (P47898 whole entry): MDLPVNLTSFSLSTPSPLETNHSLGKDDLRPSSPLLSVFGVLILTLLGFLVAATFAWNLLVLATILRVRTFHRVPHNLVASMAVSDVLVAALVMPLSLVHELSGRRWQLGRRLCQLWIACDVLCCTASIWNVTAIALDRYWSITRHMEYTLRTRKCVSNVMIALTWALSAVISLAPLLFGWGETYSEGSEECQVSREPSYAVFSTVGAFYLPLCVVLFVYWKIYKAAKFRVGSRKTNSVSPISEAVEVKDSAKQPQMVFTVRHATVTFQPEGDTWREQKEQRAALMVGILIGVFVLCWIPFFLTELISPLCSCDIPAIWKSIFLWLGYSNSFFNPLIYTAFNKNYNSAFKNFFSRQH

Sequence of 5-hydroxytryptamine receptor 7 (Homo sapiens) (P34969 whole entry): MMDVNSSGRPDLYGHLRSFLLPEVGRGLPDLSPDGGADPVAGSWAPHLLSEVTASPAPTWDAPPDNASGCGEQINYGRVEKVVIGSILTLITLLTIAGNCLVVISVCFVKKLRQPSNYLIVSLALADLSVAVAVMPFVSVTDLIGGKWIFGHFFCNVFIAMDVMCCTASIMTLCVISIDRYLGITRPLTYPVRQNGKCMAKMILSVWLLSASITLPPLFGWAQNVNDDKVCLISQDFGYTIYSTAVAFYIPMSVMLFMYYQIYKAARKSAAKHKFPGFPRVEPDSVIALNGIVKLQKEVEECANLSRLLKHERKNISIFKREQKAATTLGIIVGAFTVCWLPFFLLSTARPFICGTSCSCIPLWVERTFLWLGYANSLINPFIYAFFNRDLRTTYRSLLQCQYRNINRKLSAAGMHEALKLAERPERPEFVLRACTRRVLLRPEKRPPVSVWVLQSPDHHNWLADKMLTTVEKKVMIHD
Sequence of 5-hydroxytryptamine receptor 1B (Homo sapiens) (P28222 whole entry): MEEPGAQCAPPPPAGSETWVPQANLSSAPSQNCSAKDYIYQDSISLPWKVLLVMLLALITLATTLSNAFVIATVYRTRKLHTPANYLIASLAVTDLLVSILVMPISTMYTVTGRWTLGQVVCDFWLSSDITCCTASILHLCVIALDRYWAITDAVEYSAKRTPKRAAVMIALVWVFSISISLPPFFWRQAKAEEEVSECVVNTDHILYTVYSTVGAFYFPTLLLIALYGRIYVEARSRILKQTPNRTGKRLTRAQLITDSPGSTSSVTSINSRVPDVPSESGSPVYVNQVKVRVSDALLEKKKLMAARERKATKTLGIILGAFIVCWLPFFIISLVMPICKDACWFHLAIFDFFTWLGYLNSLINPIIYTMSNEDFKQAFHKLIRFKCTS
Sequence of Beta-2 adrenergic receptor (Homo sapiens) (P07550 whole entry, looked up): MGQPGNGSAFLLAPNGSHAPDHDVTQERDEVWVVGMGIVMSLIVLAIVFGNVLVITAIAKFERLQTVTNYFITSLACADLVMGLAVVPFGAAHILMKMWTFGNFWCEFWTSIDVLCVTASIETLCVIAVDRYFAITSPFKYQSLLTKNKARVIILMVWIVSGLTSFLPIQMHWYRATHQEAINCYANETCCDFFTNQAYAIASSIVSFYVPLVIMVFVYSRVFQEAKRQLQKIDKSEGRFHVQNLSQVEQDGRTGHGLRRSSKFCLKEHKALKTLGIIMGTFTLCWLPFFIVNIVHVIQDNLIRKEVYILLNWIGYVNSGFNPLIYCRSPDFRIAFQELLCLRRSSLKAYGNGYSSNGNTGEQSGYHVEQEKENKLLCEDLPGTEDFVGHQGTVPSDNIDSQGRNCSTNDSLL
Sequence of 5-hydroxytryptamine receptor 2A (Homo sapiens) (P28223 whole entry): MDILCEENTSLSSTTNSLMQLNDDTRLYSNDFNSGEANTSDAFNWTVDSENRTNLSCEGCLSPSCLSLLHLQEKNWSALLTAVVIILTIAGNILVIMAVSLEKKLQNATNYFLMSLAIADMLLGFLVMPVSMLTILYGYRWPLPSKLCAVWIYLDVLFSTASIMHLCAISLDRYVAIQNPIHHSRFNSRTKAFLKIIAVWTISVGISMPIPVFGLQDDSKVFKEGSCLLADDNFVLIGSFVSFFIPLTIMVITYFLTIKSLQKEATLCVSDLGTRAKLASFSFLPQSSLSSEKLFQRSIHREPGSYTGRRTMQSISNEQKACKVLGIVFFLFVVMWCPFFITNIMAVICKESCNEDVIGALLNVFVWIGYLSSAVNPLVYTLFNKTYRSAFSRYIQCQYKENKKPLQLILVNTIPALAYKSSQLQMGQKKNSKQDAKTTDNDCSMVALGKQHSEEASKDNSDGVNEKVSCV
Sequence of Histamine H2 receptor (Homo sapiens) (P25021 whole entry): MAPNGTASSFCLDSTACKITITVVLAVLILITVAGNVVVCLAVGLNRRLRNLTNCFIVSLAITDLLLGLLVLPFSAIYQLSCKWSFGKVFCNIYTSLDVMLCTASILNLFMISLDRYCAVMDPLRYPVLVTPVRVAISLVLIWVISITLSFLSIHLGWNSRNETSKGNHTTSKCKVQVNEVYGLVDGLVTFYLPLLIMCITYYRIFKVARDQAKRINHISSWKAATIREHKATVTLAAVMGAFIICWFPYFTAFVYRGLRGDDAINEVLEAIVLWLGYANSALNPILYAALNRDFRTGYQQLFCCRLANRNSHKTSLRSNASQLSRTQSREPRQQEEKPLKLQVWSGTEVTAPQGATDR
Sequence of D(2) dopamine receptor (Homo sapiens) (P14416 whole entry): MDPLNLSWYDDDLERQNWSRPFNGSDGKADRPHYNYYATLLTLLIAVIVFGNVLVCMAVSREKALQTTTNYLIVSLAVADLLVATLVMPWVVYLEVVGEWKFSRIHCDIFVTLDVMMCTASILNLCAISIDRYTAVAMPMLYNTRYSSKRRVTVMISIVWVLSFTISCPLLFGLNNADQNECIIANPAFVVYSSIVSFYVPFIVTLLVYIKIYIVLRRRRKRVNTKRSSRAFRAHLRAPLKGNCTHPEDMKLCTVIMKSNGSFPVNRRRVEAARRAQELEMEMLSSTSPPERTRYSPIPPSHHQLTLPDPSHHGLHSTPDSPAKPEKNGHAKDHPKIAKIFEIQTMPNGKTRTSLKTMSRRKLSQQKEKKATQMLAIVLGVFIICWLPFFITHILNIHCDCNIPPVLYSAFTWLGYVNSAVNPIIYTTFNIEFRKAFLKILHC
Sequence of D(3) dopamine receptor (Homo sapiens) (P35462 whole entry): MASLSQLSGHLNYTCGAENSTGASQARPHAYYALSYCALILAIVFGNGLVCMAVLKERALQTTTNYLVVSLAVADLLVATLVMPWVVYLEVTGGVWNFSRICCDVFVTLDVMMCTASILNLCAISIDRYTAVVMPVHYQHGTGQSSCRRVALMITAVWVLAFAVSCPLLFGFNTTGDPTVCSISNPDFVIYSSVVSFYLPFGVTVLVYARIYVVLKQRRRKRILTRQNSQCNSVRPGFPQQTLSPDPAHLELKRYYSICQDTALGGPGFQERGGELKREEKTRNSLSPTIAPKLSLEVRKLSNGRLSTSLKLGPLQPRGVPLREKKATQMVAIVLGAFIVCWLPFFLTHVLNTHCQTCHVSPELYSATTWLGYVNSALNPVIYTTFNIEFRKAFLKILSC
Sequence of D(1A) dopamine receptor (P21728 whole entry): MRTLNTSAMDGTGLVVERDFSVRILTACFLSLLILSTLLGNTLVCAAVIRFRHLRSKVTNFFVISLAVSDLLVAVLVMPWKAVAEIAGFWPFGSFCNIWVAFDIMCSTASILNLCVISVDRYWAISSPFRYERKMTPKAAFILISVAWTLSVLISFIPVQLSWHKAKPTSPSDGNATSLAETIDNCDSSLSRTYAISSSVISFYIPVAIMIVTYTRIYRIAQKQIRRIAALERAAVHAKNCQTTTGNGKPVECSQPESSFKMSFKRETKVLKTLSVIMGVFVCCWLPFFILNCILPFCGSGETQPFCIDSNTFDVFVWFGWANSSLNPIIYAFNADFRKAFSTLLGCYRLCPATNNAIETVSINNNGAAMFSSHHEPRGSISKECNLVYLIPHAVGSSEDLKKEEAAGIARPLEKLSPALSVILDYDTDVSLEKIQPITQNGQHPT

What is called inhibition is the drop in the measured response relative to a control, in per cent. On to `COc1ccc2cc(C(O)CCN3CC=C(Cc4ccccc4)CC3)ccc2c1Cl` (racemic), for which the inhibition in [1] was 57.8%; in assay [2], 32.9%; in [3] it was 11.3%; in assay [4], -0.5%; in assay [5] it was 45.6%; in assay [7] it was 15.6%. The inhibition in [8] stood at 5.8%; in [9], 28.5%; in [11], 0.5%; in assay [12], 46.5%; in assay [14], 33.2%; on D(1A) dopamine receptor it was 27.1%. Moreover, the inhibition in assay [15] was found to be 10.2%. Further, the Activity in the assay on Mus musculus [6] is 42%; in the assay on Mus musculus [10], 21%; with Mus musculus [13], “Dose-dependent effect”; in the assay on Mus musculus [16], 57%.
Consider `OC(CCN1CC=C(Cc2ccccc2)CC1)c1cc2ccccc2s1` (racemic), for which the inhibition in [1] came to 31.2%; in assay [2], 32.5%; in [3], 1.2%; in [4], 10.8%; in [5], 0.8%; in assay [7] it was 31.5%. Also, the inhibition in assay [8] turned out to be 43.5%; in assay [9] it was 16.7%; in assay [11], 10.6%; in [12], 65.4%; in [17], 0.2%; in [14], 8.2%. At D(1A) dopamine receptor, the inhibition came out at 85.6%. Moreover, the Activity in the assay with Mus musculus [6] worked out at 21%; in the assay on Mus musculus [10] it was 14%; in the assay on Mus musculus [16] it was 34%.
Turning to `OC(CCN1CCC(O)(Cc2ccccc2)CC1)c1ccc(Cl)c(Cl)c1` (racemic), the inhibition worked out at 34.2% in [1]; 43.5% in [2]; 4.6% in assay [3]; 19.2% in assay [4]; 84.3% in [5]; 0.9% in assay [7]. Moreover, the inhibition in assay [8] amounted to 19.2%; in assay [9], 14.7%; in [11], 14.1%; in assay [12], 27.3%; in assay [17], 41.6%; in [14] it was 6.7%. In addition, the inhibition at D(1A) dopamine receptor stood at 47.9%; in [15], 9.7%. In addition, the Activity is 42% with Mus musculus [6], 33% in the assay with Mus musculus [10], “Dose-dependent effect” in the assay on Mus musculus [13] and 64% in the assay on Mus musculus [16].
Consider `OC(CCN1CC=C(Cc2ccccc2)CC1)c1ccc(Cl)c(Cl)c1` (racemic), for which the inhibition was 10.7% in assay [1]; 16.2% in [2]; 10.3% in assay [3]; 31.4% in assay [4]; 35.6% in [5]; 4.8% in assay [7]. The inhibition in assay [8] is 0.5%; in assay [9] it was 62.3%; in [11], 25.1%; in [12], 10.3%; in assay [14], 15.6%; on D(1A) dopamine receptor, 33.3%. Further, in assay [15], the inhibition was 0.6%. Also, the Activity with Mus musculus [6] was 51%; with Mus musculus [10] it was 24%; in the assay with Mus musculus [16] it was 35%.
In the case of `OC(CCN1CC=C(Cc2ccccc2)CC1)c1csc2ccccc12` (racemic), the inhibition was 4.3% in [1]; 27.3% in assay [2]; 3.5% in [3]; 4.3% in [4]; 51.2% in [5]; 42.6% in assay [7]. The inhibition came out at 29.7% in assay [8]; 49.8% in assay [9]; 8.3% in assay [11]; 33.4% in assay [12]; 33.5% in [17]; 14.9% in assay [14]. For the same molecule, the inhibition was 35.6% at D(1A) dopamine receptor and 6.5% in [15]. The Activity in the assay on Mus musculus [6] is 51%; in the assay on Mus musculus [10] it was 32%; in the assay on Mus musculus [13], “Dose-dependent effect”; with Mus musculus [16], 64%.
